Legend:
purified human MPO = purified human MPO (Homo sapiens, UniProt P05164); experiment: Inhibition kinetics of MPO-dependent TMB oxidation by thiol antioxidants; type: biochemical; settings: for mode of inhibition of MPO-catalyzed oxidation of TMB: double reciprocal plots 1/V vs 1/[TMB]
Summary of the method: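 Purified human MPO (1.5 nM) incubated with test thiol at 0.1–1 μM. Activity measured as initial rate of TMB oxidation, with TMB varied from 20 to 180 μM. Data plotted as double reciprocal 1/V vs 1/[TMB] (Lineweaver-Burk) for each inhibitor level. Slopes of these lines replotted against inhibitor concentration to derive Ki.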

MPO compound I and II = settings: cited from earlier work; for rate constant k of reaction with compound I and II of MPO: both compound I and II
[1] = cited from earlier work
[2] = pH 7.4; cited from earlier work
NF-κB = settings: GSH 1 mM with CF sputum sol-phase 10 μl/ml, HBE1 cells
[3] = CF patients, 300/450 mg three times daily for 14 days; cited from earlier work
[4] = Ex vivo scavenging of N-chloramines in CF sputum sol-phase; set-up: species or system human; settings: 2 μM antioxidant, 25 μl CF sputum sol-phase, 30 min
MPO in CF sputum = type: biochemical, human; settings: extrapolated from IC50 in about 2000-fold diluted sputum (Fig 4)
ground state ferric MPO = settings: cited from earlier work
[5] = oral 0.6–1.0 g three times daily for 4 weeks; cited from earlier work
[6] = inhalation in CF patients, secondary to acidic nature; no reference given; cited from earlier work
[7] = no reference given; cited from earlier work

Sequence of purified human MPO (P05164 279-745 limits assumed): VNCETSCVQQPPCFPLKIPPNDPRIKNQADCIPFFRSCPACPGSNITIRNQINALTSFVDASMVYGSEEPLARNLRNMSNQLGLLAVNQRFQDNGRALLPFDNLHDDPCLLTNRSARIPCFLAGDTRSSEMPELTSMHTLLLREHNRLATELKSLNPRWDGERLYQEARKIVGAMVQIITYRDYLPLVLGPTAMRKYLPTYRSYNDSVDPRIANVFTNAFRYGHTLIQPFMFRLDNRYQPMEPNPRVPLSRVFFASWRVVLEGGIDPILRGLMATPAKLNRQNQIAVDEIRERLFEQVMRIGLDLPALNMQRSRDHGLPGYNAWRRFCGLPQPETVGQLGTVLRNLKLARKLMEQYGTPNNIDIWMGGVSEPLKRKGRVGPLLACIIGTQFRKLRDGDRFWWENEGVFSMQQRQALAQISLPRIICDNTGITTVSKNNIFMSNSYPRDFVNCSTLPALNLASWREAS
Sequence of purified human MPO (P05164 165-273 limits assumed): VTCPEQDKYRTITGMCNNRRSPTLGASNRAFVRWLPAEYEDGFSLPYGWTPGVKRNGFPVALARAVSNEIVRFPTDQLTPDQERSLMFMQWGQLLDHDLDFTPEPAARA

## N[C@@H](CCC(=O)N[C@@H](CS)C(=O)NCC(=O)O)C(=O)O [GSH, glutathione]
Purified human MPO
  Ki: 80 nM
  mode of inhibition of MPO-catalyzed oxidation of TMB: competitive
MPO compound I and II
  rate constant k of reaction with compound I and II of MPO: 10^1–10^2 M^−1s^−1
[1]
  rate constant k of reaction with taurine chloramine: 115 ± 14 M⁻¹ s⁻¹
[2]
  second-order rate constant for reaction with H2O2: 0.87 M⁻¹ s⁻¹
NF-κB
  p65 nuclear translocation induced by CF sputum (sol-phase): inhibit p65 nuclear translocation
[3]
  lung function after aerosolized GSH: improved lung function
[4]
  lowering of N-chloramine levels: 62 ± 11%
MPO in CF sputum
  respiratory tract lining fluid concentration required to inhibit MPO in the CF airway: 1 to 50 mM

## OO [H2O2]
Ground state ferric MPO
  rate constant k of reaction with ground state ferric MPO: 2.6e+07 M⁻¹ s⁻¹

## CC(=O)N[C@@H](CS)C(=O)O [NAC, N-acetylcysteine]
Purified human MPO
  mode of inhibition of MPO-catalyzed oxidation of TMB: non-competitive
MPO compound I and II
  rate constant k of reaction with compound I and II of MPO: 10^1–10^2 M^−1s^−1
[1]
  rate constant k of reaction with taurine chloramine: 46 ± 7 M⁻¹ s⁻¹
  reactivity with taurine chloramine relative to GSH (times less reactive): approx. 2.5
[2]
  second-order rate constant for reaction with H2O2: 0.16 M⁻¹ s⁻¹
[5]
  lung function, as assessed by FEV1: no improvement in lung function
  neutrophil GSH content: increased neutrophil GSH content
  neutrophil influx in CF airways: decreased neutrophil influx in CF airways
  sputum IL-8 levels: decreased sputum IL-8 levels
  sputum elastase activity: decreased sputum elastase activity
[6]
  side effects on inhalation: can induce bronchospasm
[7]
  pKa: 2.2
[4]
  lowering of N-chloramine levels: 80 ± 11%
MPO in CF sputum
  respiratory tract lining fluid concentration required to inhibit MPO in the CF airway: 1 to 50 mM

## Cc1cc(-c2cc(C)c(N)c(C)c2)cc(C)c1N [TMB, 3, 3′, 5, 5′-tetramethylbenzidine]
MPO compound I and II
  rate constant of reaction with MPO compound I: 3.6e+06 M⁻¹ s⁻¹
  rate constant of reaction with MPO compound II: 940000 M⁻¹ s⁻¹

From article PMC3018684 (Free radical research, 2010)
